Data from ChEMBL document CHEMBL4219168, “Design, synthesis, and evaluation of l-cystine diamides as l-cystine crystallization inhibitors for cystinuria” (Bioorg Med Chem Lett, 2018).
Activity calls are given as the source filed them. The calls are words filed in the database; no cut-off is given here.

Columns and labels:
[1] = test system: Cystine; assay: Inhibition of L-cystine crystallization assessed as increase in apparent aqueous solubility after 72 hrs by fluorescence assay relative to CDME
Outline: (§1)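 Dose-response curves were run in supersaturated aqueous L-cystine, with apparent solubility read by fluorescence assay. EC2x is the effective concentration that doubles the apparent solubility of L-cystine in water. The ratio is the potency gain over the CDME control.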

[2] = test system: Cystine; assay: Inhibition of L-cystine crystallization assessed as increase in apparent aqueous solubility after 72 hrs by fluorescence assay; outline: as §1
[3] = test system: Cystine; assay: Inhibition of L-cystine crystallization assessed as increase in apparent aqueous solubility at 2 to 10 uM after 72 hrs by fluorescence assay relative to CDME
[4] = test system: Cystine; assay: Inhibition of L-cystine crystallization assessed as increase in apparent aqueous solubility at 2 to 10 uM after 72 hrs by fluorescence assay
Outline: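 Supersaturated L-cystine in Millipore water was spiked 1:100 with 1 mM or 200 μM diamide stock, giving final 10 μM or 2 μM. Mixtures were held at 25 °C for 72 h. Apparent L-cystine solubility was then read with an in-house fluorescence assay. CDME served as positive control and water as blank.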

Structure (SMILES)	fold change (FC) [1]	EC2 [2]	inhibition [3]	inhibition [4]
CN1CCN(C(=O)[C@@H](N)CSSC[C@H](N)C(=O)N2CCN(C)CC2)CC1	24.5	0.26 µM		
CN[C@@H](CSSC[C@H](NC)C(=O)N1CCOCC1)C(=O)N1CCOCC1			inactive	inactive
CN[C@@H](CSSC[C@H](NC)C(=O)N(C)C)C(=O)N(C)C			inactive	inactive
CN[C@@H](CSSC[C@H](NC)C(=O)N1CCCC1)C(=O)N1CCCC1			inactive	inactive
N[C@@H](CSSC[C@H](N)C(=O)NCCO)C(=O)NCCO	3.2	2.02 µM		
CN[C@@H](CSSC[C@H](NC)C(=O)NC1CC1)C(=O)NC1CC1			inactive	inactive
CCN(CC)C(=O)[C@H](CSSC[C@H](NC)C(=O)N(CC)CC)NC			inactive	inactive
CN[C@@H](CSSC[C@H](NC)C(=O)N1CCCCC1)C(=O)N1CCCCC1			inactive	inactive
N[C@@H](CSSC[C@H](N)C(=O)N1CCOCC1)C(=O)N1CCOCC1	7.4	0.86 µM		
CN[C@@H](CSSC[C@H](NC)C(=O)NCCO)C(=O)NCCO			inactive	inactive
N[C@@H](CSSC[C@H](N)C(=O)N1CCCCC1)C(=O)N1CCCCC1	4	1.59 µM		
N[C@@H](CSSC[C@H](N)C(=O)NC1CC1)C(=O)NC1CC1	1.8	3.53 µM		
COC(=O)[C@@H](N)CSSC[C@H](N)C(=O)OC		6.37 µM		
